# HIV Env fusion: inhibitors of HIV Env-mediated cell fusion | HeLa-JRFL Env/CEM21 cell fusion, luciferase | inhibition, % at 12.3 µM | 1.1% of 360,000 active | AID 651610;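 active means mean replicate inhibition score of at least 50 and every replicate individually at or above 50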;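 further: 0% = plate neutral controls and 100% = maraviroc near 300 nM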
# FGF22 binding: FGF22 (human) thermal shift binding | recombinant FGF22 thermal shift, SYPRO orange fluorescence; percent of sucrose octasulfate shift, DMSO zero | activity (Tm shift, normalised), % at 9.99 µM | 1.5% of 340,000 active;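 active means mean Tm shift, scaled 0 neutral to 100 positive control, at about 1.3% or above, every replicate too, limit read from the data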
# Cneo AK release: Cryptococcus neoformans lysis via adenylate kinase release. C. neoformans lysis, adenylate kinase release luminescence, 4 h; normalised: neutral wells 0, clomiphene wells 100. lysis activity, % at 15 µM. 0.2% of 360,000 active;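 active means mean lysis activity across replicates of at least 80%, whatever share of replicates individually reach that level; inactive means mean lysis activity below 80%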
#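 Schedule: static 4 h at 37 °C with compound, 1 h detection; system: C. neoformans cells; benchmarks: Clomiphene as positive control; buffer or medium: fresh YPD medium; measure: luminescence rise reflecting yeast cell lysis; measured by: luminescent adenylate kinase detection reagent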
# ERAP1 inh: ERAP1 (human) enzyme inhibition | recombinant ERAP1, Leu-AMC fluorescence, 60 min | inhibition, % at 10.7 µM | 0.15% of 340,000 active | AID 652197;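 active means mean replicate inhibition of at least 30%, or all replicates individually reaching that 30% level; inactive means mean below 30% and not every replicate reaching it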;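 further: 0% = neutral control wells and 100% = L-leucinethiol positive control wells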
# PGC1a acetyl inh: lowers PGC1a acetylation signal in U2OS cells; AlphaScreen anti-acetyl-lysine; with virally co-expressed GCN5 acetyltransferase; inhibition, % at 15.6 µM; 0.17% of 350,000 active;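 active means every replicate shows inhibition of at least 40%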;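 further: 0% = neutral control wells and 100% = positive control wells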
# Ecoli rRNA inh: selective bacterial rRNA inhibition in E. coli; E. coli WT GFP vs humanized-ribosome RFP mutants, fluorescence, 24 h; stronger effect = lower value; DMSO median 0, no signal -100; GFP signal change (wild-type ribosome), % (concentration not given with the values); 1.6% of 350,000 active; AID 720706;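 active means significant combined selectivity score with lowered wild-type GFP, culture density cut under 30%, mutant RFP and density less affected; inactive means any of these conditions unmet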
# * = called active by the depositor; i = inactive; . = not tested or not shown; [ ] = another dose, or the depositor's remark. Rows were chosen to be rich in hits. Some 3.5% of all compounds tested hit in one or more screens of this group.
SMILES,HIV Env fusion,FGF22 binding,Cneo AK release,ERAP1 inh,PGC1a acetyl inh,Ecoli rRNA inh
CS/C(=N\S(=O)(=O)c1cccs1)Nc1ccc(Cl)cc1,1.1,0.1,.,-1.2,.,-29.8*
CC[N+](CC)(CC#Cc1ccccc1)CC#Cc1ccccc1,21.8,0.2,.,-1.6,.,-44.6*
CC(C)C[C@H](NC(=O)OC(C)(C)C)C(=O)N1CCC(C(=O)O)CC1,.,.,1.7,.,11.3,.
CCN(CC)c1ccc(S(=O)(=O)N2CCCCC2)cc1NC(=O)CSCc1c(C)noc1C,62.3*,0.2,-0.2,0.3,.,-8.8
COc1ccccc1OC(=O)c1cc2ccccc2oc1=O,3.5,-0.2,-0.3,1.9,.,17.6
FC(F)Oc1ccc(NC(=S)Nc2ccc3cn[nH]c3c2)cc1,2.9,0.9,0.7,-1.4,20.9,-25.2*
Cc1nc2c(F)c(F)c(C(F)(F)F)c(F)c2[nH]1,i,.,-4.9,.,-6.7,.
O=C(O)C1Nc2c(O)cc(Cl)c([N+](=O)[O-])c2C2C=CCC12 (stereo unspecified),-13.2,2.7*,.,24.1,.,-15.2
CCCC(=O)NC(=S)Nc1ccccc1OC,-33.6,.,3.5,.,3.6,.
C[C@H](CO)N1C[C@H](C)[C@@H](CN(C)Cc2ccc(C(F)(F)F)cc2)Oc2ccc(NS(=O)(=O)c3ccccc3)cc2CC1=O,.,-0.2,5.2,-3.5,-3.6,-1.4
C[C@@H]1CN([C@@H](C)CO)C(=O)Cc2cc(NC(=O)C3CC3)ccc2O[C@H]1CN(C)S(=O)(=O)c1cn(C)cn1,-32.7[16.7 µM],-0.2,1.8,-0.3,4.8,2.8
C[C@@H](CO)NC(=O)c1nc[nH]c1C(=O)N[C@H](C)c1ccccc1,-8.1,43.2*,0.9,2.3,.,-0.6
O=C(Nc1ccccc1)n1cc(-c2ccccn2)c(N2CCOCC2)n1,2.7,44.1*,.,6.3,.,-0.4
CCOC(=O)c1sc(N2C(=O)C(O)=C(C(=O)c3ccco3)C2c2ccc(C)o2)nc1C (stereo unspecified),29.7,0.6,-0.3,2.7,.,-18.4
Cc1cc(C(=O)Cn2cc(C(F)(F)F)ccc2=O)c(C)n1CC1CCCO1 (stereo unspecified),.,0.2,0.3,1.5,4.6,5.3
Cc1[nH]n(-c2ccccc2)c(=O)c1N=Nc1cccc(C(=O)O)c1,58.3*,-0.1,-6.8,-4.0,13.7,-27.4*
Cn1c(C(=O)N2CCN(c3ccc([N+](=O)[O-])cc3)CC2)cc2c(=O)[nH]c3ccccc3c21,37.5,43.7*,-0.3,-0.6,.,-1.2
O=C(C[C@H]1CC[C@H]2[C@@H](COC[C@@H](O)CN2C(=O)c2ccc(F)cc2)O1)N1CCCCC1,8.7[16.7 µM],0.2,4.5,0.3,1.1,2.4
CCc1nnc(SCC(=O)NC2CCCC2)nc1CC,-73.8,.,-0.4,.,4.4,.
Cc1ccc(C(=O)OCC(=O)Nc2cccc(S(=O)(=O)NC3=NCCCCC3)c2)c(C)c1,-16.4,0.4,-1.6,-2.7,-28.0,-22.4*
CCCNC(=O)N(C)C[C@@H]1Oc2cc(-c3ccccc3)ccc2S(=O)(=O)N([C@@H](C)CO)C[C@@H]1C,-25.0[16.7 µM],0.1,-4.1,1.3,-13.4,-6.4
CC(=O)NC(c1ccco1)c1cc(F)c2cccnc2c1O (stereo unspecified),-31.9,0.3,4.9,-0.7,.,18.8
O=C(Oc1cc(Cl)ccc1Cl)C1=CC=CN2CCS(=O)(=O)N=C12,2.8,15.6*,3.6,3.2,4.2,14.9
Cc1ccc(C(=O)N2CCN(S(=O)(=O)c3ccc(C)c([N+](=O)[O-])c3)C2)cc1,-7.4,43.6*,.,-3.8,1.7,2.8
COCC(=O)Nc1ccc2c(c1)C(=O)N(C)C[C@@H](OC)[C@H](C)CN(Cc1ccccc1OC)[C@@H](C)CO2,.,0.1,5.1,1.2,2.2,2.6
SMILES,HIV Env fusion,FGF22 binding,Cneo AK release,ERAP1 inh,PGC1a acetyl inh,Ecoli rRNA inh
CNC(=S)N1CCN(CCNC2=CC(=O)CC(C)(C)C2)CC1,-9.8,0.4,0.6,.,.,5.9
NC(=O)C1(C(=O)O)OC1(c1ccc(Cl)cc1)c1ccccc1Cl (stereo unspecified),7.0,0.3,4.7,-3.2,4.5,1.5
Cn1c(NCc2cc(Br)ccc2O)nc2ccccc21,16.4,.,0.7,.,5.6,.
Cc1cccc(C)c1NC1=C(Cl)C(=O)OC1OC(C)C (stereo unspecified),.,0.0,.,5.0,.,14.9
COc1ccc(Cc2nc3ccc(C(=O)N4C[C@@H](C)O[C@@H](C)C4)cc3o2)cc1OC,-20.8,0.6,2.3,-3.4,3.6,0.1
O=C(CN1CCN(c2ccccn2)CC1)Nc1ccc([N+](=O)[O-])cc1C(=O)Nc1ccccc1F,59.7*,-0.4,-3.0,-1.7,0.7,-6.6
Cn1nc(-c2ccc(NCCO)c([N+](=O)[O-])c2)c2ccccc2c1=O,-1.2,0.4,.,0.1,-8.5,0.8
Cc1ccc2nc(SCc3nc4cc(Cl)ccc4c(=O)[nH]3)[nH]c2c1,-14.5,43.1*,.,9.4,.,1.9
O=S(=O)(c1ccc(N2CCCC2)nc1)N1CCCC1,-3.1,0.0,-0.2,0.7,6.4,1.6
COc1ccc(CN2CCN(C(=O)c3cc(-c4cccnc4)nc4ccc(Cl)cc34)CC2)c(OC)c1OC,2.3,0.1,-1.5,-1.5,-0.9,-22.8*
Cc1ccc(C)c(-c2cc(C(=O)Nc3sc(C)c(C)c3C(N)=O)c3ccccc3n2)c1,88.5*,.,-3.4,.,-8.0,.
C=CCOc1ccc(CNc2ccc3[nH]c(=O)[nH]c3c2)cc1,0.3,0.2,.,-1.2,-7.2,-14.3*
CC(C)Oc1ccc(C2CC(=O)NC3=C2C(=O)CCC3)cc1 (stereo unspecified),.,.,2.6,.,-15.2,.
CC(CCc1ccccc1)NC(=O)/C=C/c1ccccc1 (stereo unspecified),.,.,-5.6,.,-13.5,.
CNC(=S)N/N=C1\C(=O)c2cccc3cccc1c23,.,.,-0.4,.,0.4,.
Cc1ccc(C)c(Nc2cc(C(=O)NCc3cccnc3)c3ccccc3n2)c1,-7.5,0.2,-22.9,1.2,-1.1,-26.4*
Cc1cccc(NS(=O)(=O)c2ccc3[nH]c(=O)cc(C(=O)O)c3c2)c1,-1.2,0.2,.,-7.0,.,-14.5*
CC1=C(C(=O)OCc2ccccc2)C(c2ccccc2)NC(=O)N1 (stereo unspecified),15.8,0.0,80.3*,-5.9,-0.2,-5.1
COc1ccc(CN2CCN(C(=O)c3cccc4ccccc34)CC2)cc1OC,-3.0,-0.1,-2.5,0.1,1.7,-0.5
Cn1c(=O)[nH]c(=O)c2c1[nH]c(=S)n2Cc1ccc(Cl)cc1,3.8,-0.3,0.1,44.6*,.,7.1
